# RBBP9 inh = inhibitors of human serine hydrolase RBBP9; 220,000 compounds, 0.2% hits; recombinant RBBP9, FP-Rh probe fluorescence polarization; O75884; inhibition, % at 7.94 µM;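 active = inhibition above the campaign mean of all tested compounds plus 3 SD, cut at about 14% in these data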;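 note: plate controls were DMSO wells with RBBP9 for no effect and wells lacking RBBP9 protein for full effect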
#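 System: RBBP9 protein | Quantity: 2.5 µM RBBP9 dispensing solution, before mixing | Reagent: FP-Rh probe, 375 nM dispensing solution | Timing: Enzyme-compound preincubation 30 min, then probe labeling 45 min, 25 °C | Measured by: Fluorescence polarization | Read-out: % inhibition | Replication: One well per compound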
# eIF4E 4G PPI = inhibitors of eIF4E and eIF4G interaction in translation initiation; P63073+Q04637; TR-FRET eIF4E-eIF4GI(517-606) binding, 2 h; inhibition, % at 21.7 µM; 220,000 compounds, 0.37% hits; AID 782;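 note: 0% = full FRET control wells and 100% = background wells lacking eIF4GI fragment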
# 14-3-3 Bad inh = disrupts binding of bovine 14-3-3 zeta to phospho-Bad peptide. TR-FRET 14-3-3zeta/Dy647-pBad peptide displacement, 1 h. inhibition, % at 21.7 µM. 220,000 compounds, 0.71% hits;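 active = inhibition above about 70%, limit read from the data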;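 note: 0% = full 14-3-3 plus peptide FRET controls and 100% = background without 14-3-3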
# Wee1 stabilizer = blocks degradation of human Wee1 kinase | P30291 | HeLa Luc-Wee1K328M stability, luciferase luminescence; 100% = proteasome inhibitor MG132 effect | reporter increase, % at 5 µM | 220,000 compounds, 1.2% hits | AID 1321;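 active = activation above the mean of all tested compounds plus 3 SD, set per screening run, cut at about 8.8% in these data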;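 note: cells exposed to compound for 20 h before luminescence read; 0% = DMSO alone and 100% = MG132 at 30 µM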
# Target sequence (P30291 whole entry K328M): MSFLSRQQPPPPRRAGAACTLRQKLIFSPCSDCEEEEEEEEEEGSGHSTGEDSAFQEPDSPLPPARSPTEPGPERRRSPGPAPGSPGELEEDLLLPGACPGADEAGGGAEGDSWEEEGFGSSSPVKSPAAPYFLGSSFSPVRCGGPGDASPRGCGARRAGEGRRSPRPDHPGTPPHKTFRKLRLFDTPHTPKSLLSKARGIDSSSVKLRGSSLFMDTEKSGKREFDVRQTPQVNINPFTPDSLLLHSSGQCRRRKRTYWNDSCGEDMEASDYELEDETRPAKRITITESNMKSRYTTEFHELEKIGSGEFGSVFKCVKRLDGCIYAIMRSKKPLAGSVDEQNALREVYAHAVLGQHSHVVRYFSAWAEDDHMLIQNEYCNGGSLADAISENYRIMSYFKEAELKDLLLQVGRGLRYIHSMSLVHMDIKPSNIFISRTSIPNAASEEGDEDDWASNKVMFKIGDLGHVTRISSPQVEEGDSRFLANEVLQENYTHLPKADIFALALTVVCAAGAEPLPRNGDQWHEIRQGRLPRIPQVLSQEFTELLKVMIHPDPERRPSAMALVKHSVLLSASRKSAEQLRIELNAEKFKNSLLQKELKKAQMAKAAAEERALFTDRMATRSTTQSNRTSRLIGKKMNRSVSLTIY
# p47phox inh = blocks human p47phox regulatory protein of NADPH oxidases; 220,000 compounds, 0.53% hits; p47phox/p22phox peptide binding, fluorescence polarization, 2 h; AID 1274; inhibition, % at 24.7 µM;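 note: 0% = p47phox with labelled peptide and 100% = labelled peptide alone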
# * hit, by the source's call; . = no result given; [ ] = remark or other dose. Hits are enriched below; roughly 2.8% of the tested compounds scored in any of these assays.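 Rule for the calls, unless noted: active = inhibition above about 30% (limit read from the data); inactive = the rest.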
SMILES,RBBP9 inh,eIF4E 4G PPI,14-3-3 Bad inh,Wee1 stabilizer,p47phox inh
CNC(=O)Nc1ccc2nc(C)oc2c1,-8,0,-3,3,-2
Cc1ccccc1C(=O)Nc1cccc(C(=O)N/N=C/c2cc(Cl)cc([N+](=O)[O-])c2O)c1,-5,36*,-9,-2,-17
O=C1NC(=S)S/C1=C\C=C\c1ccc([N+](=O)[O-])o1,8,20,87*,1,-19
Cc1ccc(-c2sc(-c3cccnc3)nc2CC(=O)O)cc1,-3,0,75*,-1,-4
c1ccc2oc(C3=NNC(=NC4CC4)SC3)cc2c1,-8,-1,-33,15*,-21
O=C(CCCc1ccccc1)Nc1cccc2c1CCCC2,4,4,-5,11*,-9
CCN(CC)C1CC(=O)N(c2cccc(C)c2)C1=O (stereo unspecified),1,-6,-5,10.0*,-10
CCc1ccc2nc(NC(=O)c3ccc4c(=O)[nH]c(CN5CCOCC5)nc4c3)sc2c1,-2,-36,94*[fluorescence artefact?],1,0
CCn1c(Cc2c(C)[nH]c3ccccc23)nnc1SCC(=O)NCc1ccccc1,-5,0,0,-1,41*
COc1ccc(OCC(=O)Nc2ccc(NC(=O)c3cccs3)c(OC)c2)cc1,-1,4,-3,0,-4
CCCc1nc(SCc2ccc(Cl)cc2Cl)n[nH]1,0,-7,-1,0,-10
Clc1ccc(Cn2cccn2)cn1,-14,3,-6,0,-14
COc1cc(CN2CCN(c3ccc(C)cc3)CC2)cc([N+](=O)[O-])c1O,-5,-3,83*,-2,-6
COC(=O)C(C(=O)OC)c1ncccc1[N+](=O)[O-],-2,6,85*,4,-3
CCC1=C2CC[C@H]3C(=O)N(CC(=O)OC)C(=O)[C@H]3[C@H]2[C@@]2(C)C(=NCC(=O)OC)OC(=O)N2C1=O,.,1,-4,.,-7
Cc1ccc(-c2nc3cccnc3s2)cc1NC(=O)C1c2ccccc2Oc2ccccc21,-9,-13,78*,1,33*
Cc1ccc(C(=O)OCCN(C)Cc2ccccc2)cc1,9,0,2,9.2*,19
COc1cc(C=C2C(=O)OC(c3ccccc3)OC2=O)cc(Br)c1O (stereo unspecified),-3,3,13,-3,-23
C=CCSc1nc(C)c(CC(=O)OCC(C)C)c(=O)[nH]1,-1,3,-7,-1,1
CCN(CC)CCNC(=O)CCCCn1c(=S)[nH]c2c([nH]c3ccc(OC)cc32)c1=O,11,47*,0,-1,-9
CC(=O)C1C(c2ccc(F)cc2)c2c(noc2C)CC1(C)O (stereo unspecified),-1,96*,3,4,-11
Cn1c(=O)[nH]c(=O)c2cc(C(=O)c3cc(F)ccc3O)cnc21,-3,4,-7,10*,-12
CC(=O)c1sc(Nc2nc3cc4c(cc3s2)OCO4)nc1C,-8,19,88*,-1,-1
O=C(O)c1cccc(N2C(=O)/C(=C/c3ccc(SCc4ccc(Cl)cc4)o3)SC2=S)c1,-5,49*,85*,12*,-174
O=S(=O)(c1cnc[nH]1)N1CCCCCC1,-2,6,3,13*,-6
SMILES,RBBP9 inh,eIF4E 4G PPI,14-3-3 Bad inh,Wee1 stabilizer,p47phox inh
C#CC1(NC(=O)NC(=O)c2c(F)cccc2F)CCCCC1,-8,-4,-8,7,-2
COc1ccc(NC(=O)CSc2nc3ncccc3[nH]2)cc1OC,3,0,-4,11*,-6
CCOC(=O)N1CCC(N2CCN(C3CCCC3)C(CCO)C2)CC1 (stereo unspecified),-4,2,-13,3,-7
CCCCCC(=O)NC(NC(=S)NC1CCS(=O)(=O)C1)C(Cl)(Cl)Cl (stereo unspecified),0,40*,-13,1,-7
CC(C)(C)N1C(=O)c2ccccc2NC(=O)N1Cc1ccccc1,-9,-4,-4,-1,-10
C=CCNCc1cccn1-c1sc2c(c1C#N)CCCC2,5,-2,71*,-1,-19
O=C(Nc1nc(-c2ccccn2)cs1)c1ncc(Cl)c(Cl)c1Cl,2,-49,-49,-2,-35
O=C(OCC(=O)N1CCN(C(=O)c2ccco2)CC1)c1cc(-c2ccco2)nc2ccccc12,-5,27,20,-3,0
CCOc1ccc(-n2c(SCC(=O)N3CCc4ccccc43)nnc2-c2c[nH]c3ccccc23)cc1,-10,14,93*,1,48*
O=C(c1cccc(N2C(=O)C3C4C=CC(C4)C3C2=O)c1)N1CCCCCC1 (stereo unspecified),0,2,77*,1,3
CCCCNC(=O)N1CCN(c2ncccn2)CC1,-1,6,-12,-2,1
Cc1nc2ccc(NC(=O)NC(=O)c3c(Cl)cccc3Cl)cc2o1,-14,-1,-4,10*,-6
CC(C)C1CC(O)(C2(O)CCCCC2)ON1 (stereo unspecified),-14,-7,3,-1,-14
Nc1nnc(SCc2ccccc2Cl)s1,-4,77*,-7,5,-6
Cn1c(CCN2CCCCC2)nc2cc([N+](=O)[O-])ccc21,-4,-5,7,-2,6
CCC(C)(C)NC(=O)C(c1ccc(C)cc1)N(Cc1cccs1)C(=O)c1ccc2c(c1)OCCO2 (stereo unspecified),2,-4,-4,0,-8
CCCCCC(=O)NC(NC(=S)N1CCOCC1)C(Cl)(Cl)Cl (stereo unspecified),-1,-4,-14,-1,3
CCc1ccc(C(=O)NNc2ccccc2F)cc1,2,2,-3,1,-9
Nc1nn(-c2ccccc2)c(N)c1N=Nc1ccc2c(c1)OCO2,13,5,-1,9.8*,-6
CCCc1nc2oc3ccccc3c(=O)c2c(=O)n1-c1ccc(C)cc1,-10,-11,2,10.0*,-9
COC(=O)c1ccc(NCCC(=O)O)cc1,-4,20,16,-4,-6
Clc1ccc(-c2csc(N/N=C/c3ccco3)n2)cc1,-3,5,-6,-2,-5
Cc1ccc(-c2nc3cccnc3s2)cc1NC(=O)c1ccco1,0,.,.,-2,.
CCCn1c(=O)[nH]c(=O)c2c1nc(-c1ccc3c(c1)OCCO3)n2CCN1CCOCC1,-4,2,72*,0,-7
CC(C)N1C(=O)CC2(CC[N+](C)(CCOC(=O)C(c3ccccc3)c3ccccc3)CC2)C1=O (stereo unspecified),3,-1,77*[fluorescence artefact?],0,11
CCCc1nc2ccc(NC(=O)NCCC(=O)OCC)cc2c(=O)n1Cc1cccc(Cl)c1,-5,4,0,17*,-5
Cc1[nH]c(C)c2c(=O)n(-c3ccccc3)ncc12,-10,-2,-4,14*,-55
Cc1cccc(NC2SC(=O)NC2=O)c1 (stereo unspecified),-8,-3,-18,-1,-5
Cc1cc(O)c(C=O)c2c1C(=O)Oc1c(CO)c(O)c3c(c1O2)C(O)OC3=O (stereo unspecified),32*,7,58,0,-25

# Screening results from PubChem BioAssay.
